This sample holds only a part of the variants without activity.
B1: tRNA (parent)
chain: CUCUCGGUAGCCAAGUUGGUUUAAGGCGCAAGACUUUAAUUUAUCACUACGAAAUCUUGAGAUCGGGCGUUCGACUCGCCCCCGGGAGAUUUUUUCCUCGAGCAA

Variants of: B1
Experiment: nonsense suppression (GFP-seq) (ratio to wild type); higher = more function; SUP4oc tRNA, yeast GFP reporter sort-seq
In short: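 Yeast were grown in raffinose/galactose medium with 80 mg/L adenine, each strain bearing a genome-integrated ochre-suppressor tRNA variant from a ~3% random-mutation library, a galactose-driven GFP ochre reporter, and RFP. After sorting into GFP/RFP bins, every bin was sequenced on an Illumina platform at phred ≥30. The GFPSEQ value, a measure of nonsense suppression, is the weighted bin median GFP/RFP relative to the unmutated parent tRNA, using each variant's estimated cell share per bin as the weight. Only variants with ≥100 reads and ≥30 cells were included.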

| Variant | nonsense suppression |
| --- | --- |
| A9G U16A U55C | 0.188 |
| A24C G25C A62U | ≤ 0.026 |
| C5U A62U G69C A87U | ≤ 0.026 |
| U4G A33G | 0.0332 |
| A24U A62C | ≤ 0.026 |
| A9G U17C U22C | 0.133 |
| A9C A13U A60U | 1.16 |
| C11G G26C | 0.359 |
| C29U A31C C68U C77A | ≤ 0.026 |
| A13C G18C G26U G61C | ≤ 0.026 |
| G19U G67U | ≤ 0.026 |
| A30U G61A | 0.0365 |
| C1A U8G C12U A14C G85U | ≤ 0.026 |
| A60U C79U | 0.761 |
| C1A A9U C68G U76A C81A | ≤ 0.026 |
| U22G U55C G65C C80U | ≤ 0.026 |
| U55C A74G | 0.144 |
| A14G G18A U21C A30G A33G C79A C82A A89U | ≤ 0.026 |
| A24U G85A | 0.327 |
| C5G A13G G78U | ≤ 0.026 |
| U20C U35C | 0.0559 |
| G15A A24C | 0.0467 |
| U35A U70C G73U C81U | ≤ 0.026 |
| U21C G26U G67A C80G | ≤ 0.026 |

| Variant | nonsense suppression |
| --- | --- |
| C3A U20G G28U U57C G61C A74U G78C C79A | ≤ 0.026 |
| U16C C82G | ≤ 0.026 |
| C11A A13G | ≤ 0.026 |
| A9C A31G | 0.857 |
| U21G G61U | 0.554 |
| C64U C81A | ≤ 0.026 |
| U17C C83U | 0.191 |
| C3A G86C | ≤ 0.026 |
| U21A G85A | 1.06 |
| U4C G61C | 0.86 |
| G25U C34U G59A | 1.15 |
| A13C U76A | 0.282 |
| U58A G61A | 0.0532 |
| U4A G67C C68U | ≤ 0.026 |
| G15A G78A | 0.0278 |
| C11G A13U A62C | ≤ 0.026 |
| U4C U55A G67A C79G C83G | ≤ 0.026 |
| A24C C34G C56U | ≤ 0.026 |
| G6U A9U | 0.0343 |
| C27G U58A U63A | ≤ 0.026 |
| G18A U55A U58A | ≤ 0.026 |
| U4G C79U | 0.173 |
| C11G A30U | ≤ 0.026 |
| U4G U16C | 0.882 |

| Variant | nonsense suppression |
| --- | --- |
| C1A U21C G73A | ≤ 0.026 |
| C1G G10C C29U C34G A89G | ≤ 0.026 |
| C12U A23C U70C | ≤ 0.026 |
| C11U G18A | ≤ 0.026 |
| A33G G61C | 0.034 |
| A54C U76G A89G | ≤ 0.026 |
| U8A G61A C72G C81G | ≤ 0.026 |
| G78U G85C | 0.0488 |
| A24C G65A | 0.0366 |
| U8A A9G | 0.0277 |
| A30U A89U | 0.0434 |
| G6A C79U G88C | ≤ 0.026 |
| A74U G84C | ≤ 0.026 |
| G61U U71A G86A | ≤ 0.026 |
| U21A | 1.02 |
| G28C A89G | 0.0403 |
| A9C U76C | 0.929 |
| C3A C29A A54U | ≤ 0.026 |
| C27U U35A U58A G65A G78C | ≤ 0.026 |
| A13C U21C | 1.17 |
| A31U C75A | 0.758 |
| G6A A13U | 0.0458 |
| C5U G84A | 1.15 |
| A24G U55C | 0.0553 |

| Variant | nonsense suppression |
| --- | --- |
| G15A C81U | 0.0386 |
| G25C U63A | ≤ 0.026 |
| C82A G85U | 0.0445 |
| U57A U58C C81G | ≤ 0.026 |
| C12U A60G | 0.406 |
| U21G C75G | 1.05 |
| G32U U70C | ≤ 0.026 |
| U4A U21G C79U | ≤ 0.026 |
| A30G | 1.11 |
| C3U A24C | 0.0575 |
| G67A C75G | 0.194 |
| G7A A30U | 0.0309 |
| A31G U71G | ≤ 0.026 |
| U76C A87G | 0.932 |
| U22A U76C | 0.967 |
| A60G G69A | 0.0526 |
| G28A C34G G59A | ≤ 0.026 |
| A30U U63A | 0.157 |
| C27U G65U | ≤ 0.026 |
| U4G U63A | 0.199 |
| U20C G88U | ≤ 0.026 |
| C29U G32U U57A A62G U63C G69C | ≤ 0.026 |
| G7C A14C G61U A74U A87G | ≤ 0.026 |
| A23G G73A | 0.0291 |

| Variant | nonsense suppression |
| --- | --- |
| G66C C82U | ≤ 0.026 |
| G25A G73A | 0.0508 |
| U22C A24C | 1.01 |
| U17G A31G | 1.15 |
| A23G A31G | 0.0446 |
| C5A U16G G88U | ≤ 0.026 |
| C12U A13C | 0.2 |
| C11G A33G | ≤ 0.026 |
| C27U G85A | 0.207 |
| A30U U58A G78U | 0.776 |
| G28U A33C U63A U71G | ≤ 0.026 |
| U21G C72U C83G | ≤ 0.026 |
| U2A A13U | 0.0284 |
| U8G A9U C11A G26U | ≤ 0.026 |
| A23G G73C | ≤ 0.026 |
| A24U U63C | 0.0344 |
| A24G A30U U70G C72A | ≤ 0.026 |
| C3U C29G C83G G88C | 0.993 |
| G19U A60U G73U | ≤ 0.026 |
| A9G U55C | 0.245 |
| U55C U63A C75G | 0.0265 |
| G61C A87G | 0.247 |
| G7A U70A A89C | ≤ 0.026 |
| A9U C81U | 0.0272 |

| Variant | nonsense suppression |
| --- | --- |
| U35C C83G | ≤ 0.026 |
| C29A A30C | ≤ 0.026 |
| G61C G73A | 0.213 |
| A24U A60G G65U G88C A89G | ≤ 0.026 |
| A23G A30U | 0.0397 |
| A62C G78A | ≤ 0.026 |
| G15C U17G G19C G25U | ≤ 0.026 |
| U17C C29A G65A C72U C77U | ≤ 0.026 |
| G15A | 0.188 |
| C3A A13U | 0.0379 |
| C5A A30U C68A | ≤ 0.026 |
| A62G G67A | ≤ 0.026 |
| G28C U63A | 0.225 |
| A54C A87G | 0.59 |
| C81U G88U | 0.0501 |
| G61C A87C | 0.0361 |
| A60G C64G | ≤ 0.026 |
| U8A A23G C80G G84C | ≤ 0.026 |
| U16G G85C | 0.0285 |
| G6A A13G U20G C34A G73A | 0.0802 |
| A13U U16G C82U | 0.377 |
| U8G C56U | ≤ 0.026 |
| G61U | 1.03 |
| A24U U55C | 0.104 |

| Variant | nonsense suppression |
| --- | --- |
| U16C U21C | 1.03 |
| C11G C12A U35G U55C U76A G84U | ≤ 0.026 |
| G7C C12A U71G U76C G88A | ≤ 0.026 |
| U17G U55C | 0.0769 |
| U21C C27U | 0.154 |
| G26C C81U | ≤ 0.026 |
| C3G A9G G59U | ≤ 0.026 |
| G18U C82U G86C | ≤ 0.026 |
| C1A C3A U8A G88A | ≤ 0.026 |
| A13U C75U | 1.22 |
| U22C A54U | 1.05 |
| G10A G32C | ≤ 0.026 |
| U4C A9U | 1.07 |
| G25U A60G G61A | ≤ 0.026 |
| A33U C34U | ≤ 0.026 |
| A33C U55C C56U G66U C79G | ≤ 0.026 |
| A13C A31U G61C | ≤ 0.026 |
| A24G A60G | 0.0307 |
| G6U U16C U17C G19U | ≤ 0.026 |
| G15U A23G G65C | ≤ 0.026 |
| A24C U63C | 0.205 |
| U16C C81G | ≤ 0.026 |
| C5G C12A G59U | ≤ 0.026 |

Reference: the RNAGym collection of RNA variant scans (doi:10.1101/gad.245936.114)
